Out of some 330,000 compounds screened, about 55 (0.02%) were called active. The list comes from a sample in which actives are over-represented; it also holds similar structures and randomly drawn compounds. Values without a mark were called inactive.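 The calls were made as follows: active = highest replicate inhibition of at least 40%; inactive = the rest.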

The results in this text go back to PubChem BioAssay AID504414 (Broad Institute, 2011).

The target of the assay is Golgi-associated PDZ and coiled-coil motif-containing protein (Homo sapiens) (UniProt Q9HD26). As to the kind of experiment: CAL PDZ peptide-binding inhibitors, primary screen, biochemical, fluorescence polarization, Cer-tagged CAL PDZ, HTS (AID 504414).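 Also: plate controls were DMSO neutral control wells for no effect and unlabeled competitor peptide control wells for full effect.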 Conditions: purified CAL PDZ, TMR-peptide fluorescence polarization, 1 h; at 20 µM; active compounds read high. In a few lines: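 material = purified tagged CAL PDZ domain construct (CerCALP) | buffer or medium = sodium phosphate/NaCl buffer pH 7.4 with TCEP, IgG, Thesit | reagent = TMR-labelled reporter peptide T*-PRC34 bound in PDZ groove | incubation = 1 h room-temperature incubation prior to read | measured by = fluorescence polarization (mP) | evaluation = percent inhibition from loss of millipolarization | control set = unlabelled peptide and DMSO controls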
On the technique in general: In fluorescence polarisation assays a small probe gives low polarisation when free and higher when bound to something large.
As a reminder, the inhibition is the drop in the measured response relative to a control, in per cent. For the compound `CC(=O)c1c(O)cc2n(c1=O)-c1ccc(Cl)cc1C2(C)C`, the inhibition was -2.37%.

Take `CC(=O)Nc1ccc(-c2cn3cccnc3n2)cc1`: the inhibition was -1.06%.

As for `C#CCN1CC(C)/C(=N/O)CC1C` (centres undefined), the inhibition was -0.192%.

As for `CCOc1ccc(NC(=O)CC(Cc2ccc(Cl)cc2)C(=O)O)cc1` (centres undefined), the inhibition is -0.804%.

For the compound `CC1C(=O)NC(=O)C1c1ccccc1` (centres undefined), the inhibition was -1.12%.

Regarding `Cc1cccc(NC(=O)CSc2nnc(CCNC(=O)OC(C)(C)C)o2)c1C`, the inhibition is 0.572%.

Consider `O=C(Nc1ccc(F)c([N+](=O)[O-])c1)C1CCCO1` (centres undefined), for which the inhibition was 0.3%.

For `Cc1cc(-n2cnc(-c3cn(C)nc3C)n2)no1`, the inhibition is -0.598%.

Consider `CN(CC(O)COc1ccc(S(=O)(=O)N2CCOCC2)cc1Cl)C1CCCCC1` (centres undefined), for which the inhibition was -0.337%.

Consider `Clc1c(OCCCn2ccnc2)ccc2ccccc12`, for which the inhibition was -0.854%.

Take `Cc1ccc(C(=O)O)c(NC=O)c1OCc1ccccc1`: the inhibition is -0.888%.

Consider `CCOC(=O)C(C)n1cnc2scc(-c3ccc(C)c(C)c3)c2c1=O` (centres undefined), for which the inhibition is -1.15%.

`CCC(C(=O)NC1CCCCC1)N(C(=O)c1snc(C(N)=O)c1N)c1ccc(OC)cc1OC` (centres undefined): the inhibition was -1.96%.

Consider `Cc1ccc(C)c(C(=O)COC(=O)Cn2[nH]c(=O)c3ccccc3c2=O)c1`, for which the inhibition is -1.04%.

`O=C(CN(CC1CCCO1)C(=O)CNS(=O)(=O)c1ccc(Cl)cc1)NCc1ccccc1` (centres undefined): the inhibition was -2.47%.

In the case of `O=C(CCl)NNc1cccc(Cl)n1`, the inhibition is -0.466%.

Consider `CCc1c(Nc2ccccc2Cl)nc(N)[nH]c1=O`, for which the inhibition is 0.824%.

Take `COc1ccc(Cn2c(-c3ccc(Cl)cc3)c[n+]3ccccc23)cc1`: the inhibition was -2.82%.

On to `Cc1ccc2cc(C)c(N3CCC(C)CC3)nc2c1`, for which the inhibition was 1.11%.

As for `CC(C(=O)N(C)CC(=O)Nc1ccccc1C(F)(F)F)N1C(=O)c2ccccc2C1=O` (centres undefined), the inhibition was -0.0605%.

Turning to `CC(NCCc1ccc(S(N)(=O)=O)cc1)C(=O)NCc1ccccc1` (centres undefined), the inhibition is -0.747%.

With `CC(C)(C)NC(=O)CN(C(=O)c1csnn1)c1ccccc1-c1ccccc1`, the inhibition is -2.13%.

For the compound `CCN(CC)C(=O)CS(=O)CC(=O)Nc1cc(OCCOC)c(Cl)cc1Cl` (centres undefined), the inhibition is -0.37%.

As to `C=CC(COCc1ccccc1)N(Cc1ccccc1)S(=O)(=O)c1ccccc1Br` (centres undefined), the inhibition is 0.0215%.
